From ChEMBL document CHEMBL1150393, “Evaluation of radiolabeled (hetero)aromatic analogues of N-(2-diethylaminoethyl)-4-iodobenzamide for imaging and targeted radionuclide therapy of melanoma” (J Med Chem, 2008)

Assays:
[1] = Binding affinity to melanin in water; design: concentration or dose not given beside the values; settings: tested as the 125I-labelled form
[2] = Binding affinity to melanin in phosphate buffer solution; design: concentration or dose not given beside the values; settings: tested as the 125I-labelled form
[3] = Biodistribution in gall bladder of C57BL/6 mouse bearing mouse B16-F0 cells at 0.74 to 0.92 MBq, iv after 3 hrs; type: ADME, organism-based; settings: in vivo
Procedure, shortened: (§1)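 Male C57BL6 mice with s.c. left-flank B16-F0 melanoma (5 × 10⁵ cells in PBS). Two mice per time point frozen in liquid nitrogen after CO₂ sacrifice. Eight 40 µm whole-body cryosections per mouse read by multiwire proportional counter. cpm/mm² converted to kBq/g and expressed as %ID/g.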

[4] = Partition coefficient, log P in phosphate buffer solution at pH 7.4; type: physicochemical
Procedure, shortened: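 Shake-flask partition: 50 µM [¹²⁵I]-labelled compound in phosphate buffer pH 7.4 was mixed with 2 mL n-octanol. Each phase was γ-counted, P was taken as the octanol/buffer activity ratio, and log P was reported.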

[5] = Drug excretion in mouse B16-F0 cells bearing C57BL/6 mouse urine at 0.74 to 0.92 MBq, iv after 72 hrs; type: ADME, organism-based; settings: in vivo
Procedure, shortened: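 Urine was collected from two B16-F0 tumour-bearing C57BL6 mice for up to 72 h after iv tail-vein injection of the [¹²⁵I]-labelled compound (0.1 µmol). Samples were counted to give cumulative urinary excretion as %ID.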

[6] = Biodistribution in tumor of C57BL/6 mouse bearing mouse B16-F0 cells at 0.74 to 0.92 MBq, iv after 1 hr; type: ADME, organism-based, Neoplasm; settings: in vivo
Procedure, shortened: (§2)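 [¹²⁵I]-labelled compound given iv by tail vein (0.1 µmol per mouse) to male C57BL6 mice bearing s.c. B16-F0 flank tumours (5 × 10⁵ cells in PBS). Two mice per time point were killed by CO₂, frozen in liquid nitrogen and cut into 40 µm cryosections, eight slices per mouse. Slice radioactivity was read on a multiwire proportional counter, converted to kBq/g and reported as %ID/g.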

[7] = Biodistribution in tumor of C57BL/6 mouse bearing mouse B16-F0 cells at 0.74 to 0.92 MBq, iv after 3 hrs; type: ADME, organism-based, Neoplasm; settings: in vivo; procedure, shortened: as §2
[8] = Biodistribution in tumor of C57BL/6 mouse bearing mouse B16-F0 cells at 0.74 to 0.92 MBq, iv after 6 hrs; type: ADME, organism-based, Neoplasm; settings: in vivo; procedure, shortened: as §2
[9] = Biodistribution in tumor of C57BL/6 mouse bearing mouse B16-F0 cells at 0.74 to 0.92 MBq, iv after 24 hrs; type: ADME, organism-based, Neoplasm; settings: in vivo; procedure, shortened: as §2
[10] = Biodistribution in tumor of C57BL/6 mouse bearing mouse B16-F0 cells at 0.74 to 0.92 MBq, iv after 72 hrs; type: ADME, organism-based, Neoplasm; settings: in vivo; procedure, shortened: as §2
[11] = Ratio of drug level in tumor to liver of C57BL/6 mouse bearing mouse B16-F0 cells at 0.74 to 0.92 MBq, iv after 1 hr; type: ADME, organism-based; settings: in vivo
Procedure, shortened: (§3)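 Tumour and organ radioactive concentrations came from whole-body cryosection counting (40 µm slices, eight per mouse, two mice per time) after tail-vein injection of the [¹²⁵I]-labelled compound (0.1 µmol) into male C57BL6 mice bearing s.c. B16-F0 melanoma. Each value is the ratio of the tumour concentration to the organ concentration.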

[12] = Ratio of drug level in tumor to liver of C57BL/6 mouse bearing mouse B16-F0 cells at 0.74 to 0.92 MBq, iv after 3 hrs; type: ADME, organism-based; settings: in vivo; procedure, shortened: as §3
[13] = Ratio of drug level in tumor to lung of C57BL/6 mouse bearing mouse B16-F0 cells at 0.74 to 0.92 MBq, iv after 1 hr; type: ADME, organism-based; settings: in vivo; procedure, shortened: as §3
[14] = Ratio of drug level in tumor to brain of C57BL/6 mouse bearing mouse B16-F0 cells at 0.74 to 0.92 MBq, iv after 1 hr; type: ADME, organism-based; settings: in vivo; procedure, shortened: as §3
Brain = assay: Biodistribution in brain of C57BL/6 mouse bearing mouse B16-F0 cells at 0.74 to 0.92 MBq, iv after 1 hr; type: ADME, organism-based; settings: in vivo; procedure, shortened: as §1
[15] = Biodistribution in intestinal content of C57BL/6 mouse bearing mouse B16-F0 cells at 0.74 to 0.92 MBq, iv after 1 hr; type: ADME, organism-based; settings: in vivo; procedure, shortened: as §1
[16] = Biodistribution in intestinal content of C57BL/6 mouse bearing mouse B16-F0 cells at 0.74 to 0.92 MBq, iv after 3 hrs; type: ADME, organism-based; settings: in vivo; procedure, shortened: as §1
[17] = Biodistribution in intestinal content of C57BL/6 mouse bearing mouse B16-F0 cells at 0.74 to 0.92 MBq, iv after 6 hrs; type: ADME, organism-based; settings: in vivo; procedure, shortened: as §1
[18] = Biodistribution in Stomach content of C57BL/6 mouse bearing mouse B16-F0 cells at 0.74 to 0.92 MBq, iv after 1 hr; type: ADME, organism-based; settings: in vivo; procedure, shortened: as §1
[19] = Biodistribution in Stomach content of C57BL/6 mouse bearing mouse B16-F0 cells at 0.74 to 0.92 MBq, iv after 3 hrs; type: ADME, organism-based; settings: in vivo; procedure, shortened: as §1
[20] = Biodistribution in Stomach content of C57BL/6 mouse bearing mouse B16-F0 cells at 0.74 to 0.92 MBq, iv after 6 hrs; type: ADME, organism-based; settings: in vivo; procedure, shortened: as §1
Liver [21] = assay: Biodistribution in liver of C57BL/6 mouse bearing mouse B16-F0 cells at 0.74 to 0.92 MBq, iv after 1 hr; type: ADME, organism-based; settings: in vivo; procedure, shortened: as §1
Liver [22] = assay: Biodistribution in liver of C57BL/6 mouse bearing mouse B16-F0 cells at 0.74 to 0.92 MBq, iv after 3 hrs; type: ADME, organism-based; settings: in vivo; procedure, shortened: as §1
Muscle tissue = assay: Biodistribution in muscle of C57BL/6 mouse bearing mouse B16-F0 cells at 0.74 to 0.92 MBq, iv after 1 hr; type: ADME, organism-based; settings: in vivo; procedure, shortened: as §1
Lung = assay: Biodistribution in lung of C57BL/6 mouse bearing mouse B16-F0 cells at 0.74 to 0.92 MBq, iv after 1 hr; type: ADME, organism-based; settings: in vivo; procedure, shortened: as §1
Spleen = assay: Biodistribution in spleen of C57BL/6 mouse bearing mouse B16-F0 cells at 0.74 to 0.92 MBq, iv after 1 hr; type: ADME, organism-based; settings: in vivo; procedure, shortened: as §2
Kidney = assay: Biodistribution in kidney of C57BL/6 mouse bearing mouse B16-F0 cells at 0.74 to 0.92 MBq, iv after 1 hr; type: ADME, organism-based; settings: in vivo; procedure, shortened: as §1
Blood = assay: Biodistribution in blood of C57BL/6 mouse bearing mouse B16-F0 cells at 0.74 to 0.92 MBq, iv after 1 hr; type: ADME, organism-based; settings: in vivo; procedure, shortened: as §1
Thyroid gland [23] = assay: Biodistribution in thyroid of C57BL/6 mouse bearing mouse B16-F0 cells at 0.74 to 0.92 MBq, iv after 1 hr; type: ADME, organism-based; settings: in vivo; procedure, shortened: as §2
Thyroid gland [24] = assay: Biodistribution in thyroid of C57BL/6 mouse bearing mouse B16-F0 cells at 0.74 to 0.92 MBq, iv after 3 hrs; type: ADME, organism-based; settings: in vivo; procedure, shortened: as §2
Thyroid gland [25] = assay: Biodistribution in thyroid of C57BL/6 mouse bearing mouse B16-F0 cells at 0.74 to 0.92 MBq, iv after 6 hrs; type: ADME, organism-based; settings: in vivo; procedure, shortened: as §2
Thyroid gland [26] = assay: Biodistribution in thyroid of C57BL/6 mouse bearing mouse B16-F0 cells at 0.74 to 0.92 MBq, iv after 24 hrs; type: ADME, organism-based; settings: in vivo; procedure, shortened: as §2
[27] = Biodistribution in uvea of C57BL/6 mouse bearing mouse B16-F0 cells at 0.74 to 0.92 MBq, iv after 1 hr; type: ADME, organism-based, Uveal tract; settings: in vivo; procedure, shortened: as §2
[28] = Biodistribution in uvea of C57BL/6 mouse bearing mouse B16-F0 cells at 0.74 to 0.92 MBq, iv after 3 hrs; type: ADME, organism-based, Uveal tract; settings: in vivo; procedure, shortened: as §2
[29] = Biodistribution in uvea of C57BL/6 mouse bearing mouse B16-F0 cells at 0.74 to 0.92 MBq, iv after 6 hrs; type: ADME, organism-based, Uveal tract; settings: in vivo; procedure, shortened: as §2
[30] = Biodistribution in uvea of C57BL/6 mouse bearing mouse B16-F0 cells at 0.74 to 0.92 MBq, iv after 24 hrs; type: ADME, organism-based, Uveal tract; settings: in vivo; procedure, shortened: as §2
[31] = Biodistribution in uvea of C57BL/6 mouse bearing mouse B16-F0 cells at 0.74 to 0.92 MBq, iv after 72 hrs; type: ADME, organism-based, Uveal tract; settings: in vivo; procedure, shortened: as §2

For CCN(CC)CCNC(=O)c1c[nH]c2ccc(I)cc2c1=O, the Activity [1] was 86.7% and the Activity [2] was 59%.
Compound CCN(CC)CCNC(=O)c1ccc2cncc(I)c2n1 has an Activity [1] of 44.8% and an Activity [2] of 35.3%.
With CCN(CC)CCNC(=O)c1nc2cc(I)ccc2[nH]1 the Activity [1] was 84.5% and the Activity [2] was 47.1%.
CCN(CC)CCNC(=O)c1cc2c([125I])cccc2s1.Cl gave a Drug uptake [3] of 65.56 % ID/g, a logD [4] of 1.54 and an Activity [5] of 52.6%. The Drug uptake [6] was 12.5 % ID/g, the Drug uptake [7] was 10 % ID/g and the Drug uptake [8] was 8.7 % ID/g. The Drug uptake [9] was 7.3 % ID/g, the Drug uptake [10] was 1.7 % ID/g and the Ratio [11] was 5.64. The Ratio [12] was 7.98, the Ratio [13] was 3.38 and the Ratio [14] was 15.4. It also gave a Drug uptake (Brain) of 0.81 % ID/g, a Drug uptake [15] of 71.13 % ID/g and a Drug uptake [16] of 73.02 % ID/g. It also gave a Drug uptake [17] of 37.7 % ID/g, a Drug uptake [18] of 20 % ID/g and a Drug uptake [19] of 5.93 % ID/g. For the same compound, the Drug uptake [20] was 18.77 % ID/g, the Drug uptake (Liver [21]) was 2.21 % ID/g and the Drug uptake (Liver [22]) was 1.25 % ID/g. The Drug uptake (Muscle tissue) was 0.77 % ID/g, the Drug uptake (Lung) was 3.69 % ID/g and the Drug uptake (Spleen) was 3.88 % ID/g. It also gave a Drug uptake (Kidney) of 5.61 % ID/g, a Drug uptake (Blood) of 1.37 % ID/g and a Drug uptake (Thyroid gland [23]) of 24.03 % ID/g. For the same compound, the Drug uptake (Thyroid gland [24]) was 67.21 % ID/g, the Drug uptake (Thyroid gland [25]) was 139.12 % ID/g and the Drug uptake (Thyroid gland [26]) was 79.82 % ID/g. It also gave a Drug uptake [27] of 16.09 % ID/g, a Drug uptake [28] of 19.51 % ID/g and a Drug uptake [29] of 16.29 % ID/g. For the same compound, the Drug uptake [30] was 11.06 % ID/g and the Drug uptake [31] was 9.22 % ID/g.
In the case of CCN(CC)CCNC(=O)c1cc2c(I)cccc2cn1, the Activity [1] is reported as 87% and the Activity [2] is reported as 45.2%.
For CCN(CC)CCNC(=O)c1cc2cc(I)ccc2o1, the Activity [1] was 87% and the Activity [2] was 45.2%.
With CCN(CC)CCNC(=O)c1ccc2cc(I)ccc2c1 the Activity [1] was 80.8% and the Activity [2] was 50.9%.
